Measurements published in ChEMBL document CHEMBL1137213, “New substituted piperazines as ligands for melanocortin receptors. Correlation to the X-ray structure of "THIQ"” (J Med Chem, 2004).

Key:
[1] = molecular target: Melanocyte-stimulating hormone receptor (Homo sapiens, UniProt Q01726); experiment: Binding affinity towards Melanocortin 1 receptor using [125I]NDP-MSH
Method in brief: (§1)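 Human MC1, MC3, MC4 or MC5 receptor expressed in Sf9 cells by recombinant virus infection for 72 h; membranes prepared from these cells. Membranes (10 µg protein/100 µL) incubated with [125I]NDP-MSH and competing unlabeled ligand in 20 mM K-Hepes pH 7.4, 5 mM NaCl, 1 mM CaCl2, 0.5 mM MgCl2, 0.5 mg/mL BSA for 3 h at 25 °C. Ended by filtration through glass-fiber filters. Nonspecific binding set with 3 µM NDP-MSH.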

Melanocortin receptor 3 = Melanocortin receptor 3 (Homo sapiens, UniProt P41968); experiment: Binding affinity towards Melanocortin 3 receptor using [125I]NDP-MSH; method in brief: as §1
Sequence of Melanocortin receptor 3 (P41968 whole entry): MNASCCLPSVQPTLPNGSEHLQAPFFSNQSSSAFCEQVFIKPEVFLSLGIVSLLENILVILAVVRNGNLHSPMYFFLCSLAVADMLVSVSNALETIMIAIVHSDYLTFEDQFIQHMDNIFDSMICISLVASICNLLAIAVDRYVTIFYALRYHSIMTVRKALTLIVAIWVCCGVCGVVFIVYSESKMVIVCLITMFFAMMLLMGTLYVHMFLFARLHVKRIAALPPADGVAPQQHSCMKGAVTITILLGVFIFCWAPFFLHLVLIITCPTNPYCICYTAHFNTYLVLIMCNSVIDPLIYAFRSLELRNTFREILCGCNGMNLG

Melanocortin receptor 4 = Melanocortin receptor 4 (Homo sapiens, UniProt P32245); experiment: Binding affinity towards Melanocortin 4 receptor using [125I]NDP-MSH; method in brief: as §1
Sequence of Melanocortin receptor 4 (P32245 whole entry): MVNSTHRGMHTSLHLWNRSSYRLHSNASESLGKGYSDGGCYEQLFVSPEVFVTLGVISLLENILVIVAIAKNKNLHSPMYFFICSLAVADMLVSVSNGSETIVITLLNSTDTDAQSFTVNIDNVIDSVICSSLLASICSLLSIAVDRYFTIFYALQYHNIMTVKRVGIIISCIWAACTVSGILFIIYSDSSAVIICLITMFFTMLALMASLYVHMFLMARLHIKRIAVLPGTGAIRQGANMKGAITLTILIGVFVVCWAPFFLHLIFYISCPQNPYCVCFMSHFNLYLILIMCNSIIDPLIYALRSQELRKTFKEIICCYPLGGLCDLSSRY

Melanocortin receptor 5 = Melanocortin receptor 5 (Homo sapiens, UniProt P33032); experiment: Binding affinity towards Melanocortin 5 receptor using [125I]NDP-MSH; method in brief: as §1
Sequence of Melanocortin receptor 5 (P33032 whole entry): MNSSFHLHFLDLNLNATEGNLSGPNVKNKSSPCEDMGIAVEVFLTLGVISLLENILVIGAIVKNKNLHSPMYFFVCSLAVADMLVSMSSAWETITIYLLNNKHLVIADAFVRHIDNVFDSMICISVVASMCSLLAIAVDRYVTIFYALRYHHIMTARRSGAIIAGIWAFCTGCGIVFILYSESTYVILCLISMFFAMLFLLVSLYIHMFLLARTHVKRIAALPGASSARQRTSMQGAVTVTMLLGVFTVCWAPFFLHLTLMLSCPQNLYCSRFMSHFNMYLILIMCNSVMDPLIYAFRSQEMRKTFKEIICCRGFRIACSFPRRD

Sequence of Melanocyte-stimulating hormone receptor (Q01726 whole entry): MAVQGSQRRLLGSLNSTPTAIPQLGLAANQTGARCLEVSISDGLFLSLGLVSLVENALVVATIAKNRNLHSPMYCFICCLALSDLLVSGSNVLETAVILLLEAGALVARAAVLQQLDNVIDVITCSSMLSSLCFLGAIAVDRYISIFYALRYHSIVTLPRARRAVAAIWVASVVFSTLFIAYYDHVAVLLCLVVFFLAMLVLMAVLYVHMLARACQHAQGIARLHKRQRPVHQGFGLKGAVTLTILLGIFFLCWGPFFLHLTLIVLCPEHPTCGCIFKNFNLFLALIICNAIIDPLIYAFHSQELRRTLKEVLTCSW

Ki [1] [µM] | Ki (Melanocortin receptor 3) [µM] | Ki (Melanocortin receptor 4) [µM] | Ki (Melanocortin receptor 5) [µM] | SMILES
0.53 | 8.8 | 1.5 | 18 | O=C(N[C@H](Cc1ccc(Cl)cc1)C(=O)N1CCN(C2(Cn3cncn3)CCCC2)CC1)C1Cc2ccccc2CN1 (stereo partly specified)
13 | 15 | 30 | 17 | O=C(N[C@H](Cc1ccc(Cl)cc1)C(=O)N1CCN(c2ccccc2)CC1)C1Cc2ccccc2CN1 (stereo partly specified)
2 | 5.2 | 0.39 | 16 | O=C(N[C@H](Cc1ccc(Cl)cc1)C(=O)N1CCN(C2CCCCC2Cn2cncn2)CC1)C1Cc2ccccc2CN1 (stereo partly specified)
 |  |  | 5 | O=C(N[C@H](Cc1ccc(Cl)cc1)C(=O)N1CCC(Cn2cncn2)(C2CCCCC2)CC1)[C@H]1Cc2ccccc2CN1
11 | 6.8 | 1.4 | 8.2 | O=C(N[C@H](Cc1ccc(Cl)cc1)C(=O)N1CCN(C2CCCCC2)CC1)C1Cc2ccccc2CN1 (stereo partly specified)
36 | 35 | 169 | 94 | O=C(N[C@H](Cc1ccc(Cl)cc1)C(=O)N1CC[N+]([O-])(c2ccccc2)CC1)C1Cc2ccccc2CN1 (stereo partly specified)
2.2 | 6.5 | 0.86 | 17 | O=C(N[C@H](Cc1ccc(Cl)cc1)C(=O)N1CCN([C@H]2CCCC[C@@H]2n2cncn2)CC1)C1Cc2ccccc2CN1 (stereo partly specified)
152 | 114 | 57 | 102 | O=C(N[C@H](Cc1ccc(Cl)cc1)C(=O)N1CC[N+]([O-])(C2CCCCC2)CC1)C1Cc2ccccc2CN1 (stereo partly specified)
2 | 4.4 |  | 9.8 | O=C(N[C@H](Cc1ccc(Cl)cc1)C(=O)N1CCN([C@@H]2CCCC[C@H]2n2cncn2)CC1)C1Cc2ccccc2CN1 (stereo partly specified)

SMILES | Ki [1] [µM] | Ki (Melanocortin receptor 3) [µM] | Ki (Melanocortin receptor 4) [µM] | Ki (Melanocortin receptor 5) [µM]
O=C(N[C@H](Cc1ccc(Cl)cc1)C(=O)N1CCN(C2(Cn3cncn3)CCCCC2)CC1)C1Cc2ccccc2CN1 (stereo partly specified) | 3.2 | 5.6 | 1 | 14
